Measurements reported in the EternaBench riboswitch data.

Test system: MS2 coat protein
Assay: apparent Kd, MS2 coat protein; higher = weaker binding; RNA-MaP array; FMN 200 µM where present
Procedure, shortened: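 In 100 mM Tris-HCl pH 7.5, 80 mM KCl, 4 mM MgCl2, BSA, DTT, yeast tRNA and Tween-20, SNAP-549-labelled MS2 coat protein was titrated from 0.7 or 1.5 nM, doubling to 3 µM, over designs transcribed by stalled E. coli RNA polymerase on Illumina sequencing-chip clusters. This was done first without ligand, then with ligand held constant. After green signal was normalised to red-channel RNA signal and control-cluster median Fmax, the apparent Kd was taken as the median of filtered per-cluster binding-curve fits.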

[1] = designed as: OFF switch for flavin mononucleotide, no ligand
[2] = ligand present: flavin mononucleotide, designed as: OFF switch for flavin mononucleotide
[3] = designed as: ON switch for flavin mononucleotide, no ligand
[4] = ligand present: flavin mononucleotide, designed as: ON switch for flavin mononucleotide

| Sequence | apparent Kd [1] | apparent Kd [2] | apparent Kd [3] | apparent Kd [4] |
| --- | --- | --- | --- | --- |
| AAAUAGCGAGGAUAUACAUGAGGAUCACCCAUGUGGACUGAUGUAGCAUGUUUCAGUGGUAGAAGGUGCUCAAA | 0.112 µM | 0.1 µM | – | – |
| UCUACGCGAAUCAAGAUGGAUAGCACAUGAGGAUCACCCAUGUAGGAUAUGCUACACAAAGUGUAGCAGAAGGACAAGCGUAGA | 0.0265 µM | 0.0383 µM | – | – |
| GUAGCAUACGGAGGAUAUCCAUACCGGAAACGGACAUGAGGAUCACCCAUGUGGCGAAAGCCUUGGGAGAAGGCCGUAUGCUAC | – | – | 0.00463 µM | 0.00367 µM |
| AGUCGGAGCAGAGGAUAUUACAUGAGGAUCACCCAUGUGGAAGAACCAAGCUGGAAACAGCAAUGUAAGAAGGCUGCUCCGACA | 0.918 µM | 0.43 µM | – | – |
| AUAGCAACAUGAGGAUCACCCAUGUAGGAUAUCGCUAUUGUAAUCAUGAAACAUGAUUACAAUAGCGAGAAGGACAUAUGCUAG | 0.0115 µM | 0.0123 µM | – | – |
| GAAUUAUUGAUCCAAUUUUACAACAUGAGGAUCACCCAUGUGCAGGAUAUCGUGUGUUUUAUAUUCGAGAAGGGCAAGAACUUU | 0.141 µM | 0.3 µM | – | – |
| AGAGUGAUUACCUCGGUCCCACAUGAGGAUCACCCAUGUAACAAGGAUAUCGCUCCAAAUGGAAGUGAGAAGGUGUCUCAUGUC | 0.0278 µM | 0.0422 µM | – | – |
| GCAACGCCUGACAUGAGGAUCACCCAUGUUAGAUUGUUAUGUCAGGAUAUUGUCUAGAAACUAGACAAGAAGGGAUGCGUUGCU | – | – | 0.304 µM | 0.0218 µM |
| GAUCGUUUAGAGGAUAUCGUGCUAAACAUUACAUGAGAAGGCUAGACAUGAGGAUCACCCAUGUAUGCUCGUGA | 0.0155 µM | 0.0171 µM | – | – |
| GCGAUUUUGUAAGGAUAUACACGAGUUUUAAGUGUAGAAGGUGCUUACAUGAGGAUCACCCAUGUAUAAAUGUAUAAUAGUCGC | – | – | 0.00914 µM | 0.00818 µM |
| UGAAAUCAUGUAGGAUAUGCAUGGCGAAGCUACGCAGAAGGACAUGAGGAUCACCCAUGUUAUAGCUACCCAGUUUGGUGGCAA | 0.0498 µM | 0.151 µM | – | – |
| GUUAGUUAAGGAUAUACUGGGAGCUGCGGCGUCUCGCCGCAACAUGAGGAUCACCCAUGUAGAAGGUGGCCAUU | 0.765 µM | 0.425 µM | – | – |
| CUGGCCCAGCCCGCCUAGUUCGGGAGAAGGAGGAGACAUGAGGAUCACCCAUGUGGCCUUAUCUCCUAGGAUAUCCCGGCGGGU | 0.00532 µM | 0.0179 µM | – | – |
| CAUUAAUUCAUUAUAGUUAUUAUACAGGAUAUGUUACAUGAGGAUCACCCAUGUAUUCAUGGUAAACAGAAGGGUAAUACUAGU | 0.0111 µM | 0.0158 µM | – | – |
| GGUGCGUAUGUGAGGAUAUGCUGGUCCUUGGAUCAGCAGAAGGCACAUGAGGAUCACCCAUGUGGUGUCGUACA | 0.347 µM | 0.0401 µM | – | – |
| GGAUGAUUAAUAGGAUAUUAGUUGUAAAAUGGUUAAGAAGGAUUAAUGAUUUAAACGACCAGUUACAUGAGGAUCACCCAUGUA | – | – | 0.0216 µM | 0.0189 µM |
| UCAUGUUAGCAGGAUAUGCUAUUUAUUUUUUAUGCAGAAGGGCUUACAUGAGGAUCACCCAUGUAUUAAGUUUU | 0.154 µM | 0.0191 µM | – | – |
| AAGCGCGUAGGAUAUACAUGAGGAUCACCCAUGUGAGGAGGGAGUUGGAGGUGUGGAAGUAGAAGGACGGAGUG | 0.0481 µM | 0.0376 µM | – | – |
| AAGUUUGUACGAGGAUAUCAAUUGUUUCUAAAUUCAACAUGAGGAUCACCCAUGUAACAAUGGAGUGAGAAGGCGUGUGGGCAA | – | – | 0.214 µM | 0.203 µM |
| UUGAUGUCAGGAUAUGCUUAAUAUAUUUUAUUAUAAUAUAUACAUGAGGAUCACCCAUGUAGAAGGGACAUUAU | 0.0291 µM | 0.0257 µM | – | – |
| UUUCCGCAAGGAUAUACGGGCUGUGCUUUUCAUUUCUUACAACAUGAGGAUCACCCAUGUAGAAGGUGCUUCUU | 0.208 µM | 0.217 µM | – | – |
| AUAGUGCGCGAGAAGGACGUACCACAUGAGGAUCACCCAUGUGUGGUACGUAGGAUAUUGCACAUGAGGAUCACCCAUGUGGAU | – | – | 0.0195 µM | 0.0346 µM |
| CGCUAGUCAGGAUAUACGAACAUGUCAAAAGACGUGAAGGGACAUGAGGAUCACCCAUGUAGAAGGGACUAGCU | 0.027 µM | 0.182 µM | – | – |
| CAGCGAUAGCUAAAGUAUCUAUCAGAGGAUAUUUAUGAAACAUGAGGAUCACCCAUGUGAAACUGGGAGAAGGCUGAUAGAUAG | – | – | 0.0119 µM | 0.00547 µM |
| GUGACGAAUGUAGGAUAUGCUGACCAAUGGUCAGCAGAAGGACAUGAGGAUCACCCAUGUCAUCCUUAUAAUAAAUAACGUCAC | 0.0134 µM | 0.0181 µM | – | – |
| CCGUCAAUCGAGAAGGGCCUAUGUGCUACAUCGGCAGGAUAUCGACAUGAGGAUCACCCAUGUUGGCGAUCCUUUUUGGCGGAC | 0.156 µM | 0.0241 µM | – | – |
| AACAGGACAGGAUAUACAUGAGGAUCACCCAUGUGAGAAUUAAGCAGCGUACCACACAGUAGAAGGGUCAUGGA | 0.0467 µM | 0.04 µM | – | – |
